# Measurements taken from ChEMBL document CHEMBL1141192 (J Med Chem, 2005).
# Key:
# [1] = Half life at late phase in rat at 3 mg/kg, po; format: ADME, organism-based; design: dose 3 mg/kg, route oral; settings: in vivo
# Outline: (§1)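 Compound at 3 mg/kg in 0.1% MC given po or iv to rats or dogs; plasma sampled at 0.25, 0.5, 1, 2, 4, 8 and 24 h; drug levels measured by HPLC.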
# Canis familiaris = experiment: Volume of distribution in dog at 3 mg/kg, po; format: ADME, organism-based, Canis lupus familiaris; design: dose 3 mg/kg, route oral; settings: in vivo; outline: as §1
# Rattus norvegicus [2] = experiment: Volume of distribution in rat at 3 mg/kg, po; format: ADME, organism-based; design: dose 3 mg/kg, route oral; settings: in vivo; outline: as §1
# Rattus norvegicus [3] = experiment: Hyperalgesia in male SD rat administered 2 hrs after carrageenan injection, analgesia tested at 3 hrs; format: functional; settings: Sprague-Dawley
# Outline: (§2)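 Fasted male SD rats (94–118 g); compound suspended in 0.1% MC, given orally at 1, 3 and 10 mg/kg either 1 h before (prophylactic) or 2 h after (therapeutic) intraplantar carrageenan (1%, 100 μL/paw). Mechanical threshold read by Randall-Selitto analgesimeter at 3, 4, 5 and 6 h post-carrageenan.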
# [4] = Half life at early phase in rat at 3 mg/kg, po; format: ADME, organism-based; design: dose 3 mg/kg, route oral; settings: in vivo; outline: as §1
# Rattus norvegicus [5] = organism: Rattus norvegicus; experiment: Rotarod test in rat at 5 hrs; format: functional; settings: Sprague-Dawley
# Outline: (§3)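 Fasted male SD rats (94–104 g), n = 6 per dose group, given 10–300 mg/kg po in 0.1% MC after training on a 5 rpm rotorod; walking time recorded at 0, 0.5, 1, 2 and 5 h post-dose, 150 s cutoff.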
# Rattus norvegicus [6] = experiment: Hyperalgesia in male SD rat administered 2 hrs after carrageenan injection, analgesia tested at 5 hrs; format: functional; settings: Sprague-Dawley; outline: as §2
# [7] = Clearance in rat at 3 mg/kg, po; format: ADME, organism-based; design: dose 3 mg/kg, route oral; settings: in vivo; outline: as §1
# [8] = AUC (0-24) in rat at 3 mg/kg, po; format: ADME, organism-based; design: time < 24 hr, dose 3 mg/kg, route oral; settings: plasma
# Rattus norvegicus [9] = experiment: Hyperalgesia in male SD rat administered 1 hr before carrageenan injection, analgesia tested at 5 hrs; format: functional, Sprague-Dawley; outline: as §2
# Rattus norvegicus [10] = organism: Rattus norvegicus; experiment: Inhibition of formalin induced paw pain in male SD rat; format: functional; settings: Sprague-Dawley
# Outline: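 Fasted male SD rats (4 weeks, 105–115 g), six per dose group; compound in 0.1% MC po at 0.3, 1, 3 and 10 mg/kg, 15 min before 50 μL of 2% formalin s.c. into right hindpaw plantar surface.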
# Rattus norvegicus [11] = experiment: Inhibition of the licking and biting response at 20 mg/kg, po in rat by formalin paw antinociceptive assay; format: functional; settings: Sprague-Dawley
# Outline: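 Screening: fasted male SD rats (105–115 g), three per compound, 20 mg/kg po in 0.1% MC 15 min before 2% formalin (50 μL s.c., right hindpaw). Licking/biting scored 5 s per 30 s; percent inhibition reported for 2nd phase (15–30 min); positive control 5 mg/kg po each run.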
# [12] = Metabolic stability by incubation with human liver microsomes; format: ADME, Microsome
# Rattus norvegicus [13] = organism: Rattus norvegicus; experiment: Rotarod test in rat at 0.5 hrs; format: functional; settings: Sprague-Dawley; outline: as §3
# [14] = Maximum concentration in rat at 3 mg/kg, po; format: ADME, organism-based; design: dose 3 mg/kg, route oral; settings: in vivo; outline: as §1
# Rattus norvegicus [15] = organism: Rattus norvegicus; experiment: Rotarod test in rat at 1 hr; format: functional; settings: Sprague-Dawley; outline: as §3
# [16] = Half life in dog at 3 mg/kg, po; format: ADME, organism-based, Canis lupus familiaris; design: dose 3 mg/kg, route oral; settings: in vivo; outline: as §1
# Rattus norvegicus [17] = experiment: Hyperalgesia in male SD rat administered 2 hrs after carrageenan injection, analgesia tested at 6 hrs; format: functional, Sprague-Dawley; outline: as §2
# Callitrichinae = experiment: Bradykinin-induced licking in male marmoset monkey; format: functional, Callithrix jacchus
# Outline: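 Male marmosets (293–359 g), 4–6 per group, individually housed; dosed po at 0.1, 1.0 and 10 mg/kg in 0.1% MC (vehicle control). 60 min post-dose, 100 μL of 1 mM bradykinin in saline injected i.pl. into foot pad. Response scored 0–3 every 15 s for 15 min from video; ataxia, sedation, emesis monitored. Alternate foot pads, 2-week intervals.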
# Rattus norvegicus [18] = experiment: Toxicity in rat liver administered at 75 umol/kg, iv; format: organism-based; settings: in vivo
# Outline: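 Three male rats given 75 μmol/kg total iv in 75:25 PEG-400/saline as two 40-min infusions 12 h apart; serum taken 24 h after first infusion for bilirubin, SGOT, SGPT, creatine, GGT, albumin, glucose, BUN and ALP.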
# Rattus norvegicus [19] = experiment: Hyperalgesia in male SD rat administered 1 hr before carrageenan injection, analgesia tested at 3 hrs; format: functional; settings: Sprague-Dawley; outline: as §2
# [20] = Clearance in dog at 3 mg/kg, po; format: ADME, organism-based, Canis lupus familiaris; design: dose 3 mg/kg, route oral; settings: in vivo; outline: as §1
# [21] = AUC (0-24) in dog at 3 mg/kg, po; format: ADME, organism-based, Canis lupus familiaris; design: time < 24 hr, dose 3 mg/kg, route oral; settings: plasma
# [22] = Oral bioavailability in rat at 3 mg/kg, po; format: ADME, organism-based; settings: in vivo; outline: as §1
# Adenosine kinase = Adenosine kinase (Homo sapiens, UniProt P55263); experiment: Inhibitory activity against recombinant human adenosine kinase
# Sequence of Adenosine kinase (P55263 whole entry): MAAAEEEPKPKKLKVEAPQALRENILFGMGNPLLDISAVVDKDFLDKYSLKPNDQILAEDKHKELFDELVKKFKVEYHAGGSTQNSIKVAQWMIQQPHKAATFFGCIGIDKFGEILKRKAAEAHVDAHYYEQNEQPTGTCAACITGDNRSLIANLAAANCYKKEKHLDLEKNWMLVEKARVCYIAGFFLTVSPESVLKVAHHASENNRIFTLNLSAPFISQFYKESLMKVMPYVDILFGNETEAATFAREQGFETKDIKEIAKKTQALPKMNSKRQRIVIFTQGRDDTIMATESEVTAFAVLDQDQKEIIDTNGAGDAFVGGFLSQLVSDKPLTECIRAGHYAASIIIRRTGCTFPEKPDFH
# [23] = Time taken to achieve maximum concentration in rat at 3 mg/kg, po; format: ADME, organism-based; design: dose 3 mg/kg, route oral; settings: in vivo; outline: as §1
# [24] = Time taken to achieve maximum concentration in dog at 3 mg/kg, po; format: ADME, organism-based, Canis lupus familiaris; design: dose 3 mg/kg, route oral; settings: in vivo; outline: as §1
# Rattus norvegicus [25] = organism: Rattus norvegicus; experiment: Rotarod test in rat at 2 hrs; format: functional; settings: Sprague-Dawley; outline: as §3
# [26] = Solubility in water at pH 7.4
# Rattus norvegicus [27] = experiment: Hyperalgesia in male SD rat administered 2 hrs after carrageenan injection, analgesia tested at 4 hrs; format: functional; settings: Sprague-Dawley; outline: as §2
# [28] = Maximum concentration in dog at 3 mg/kg, po; format: ADME, organism-based, Canis lupus familiaris; design: dose 3 mg/kg, route oral; settings: in vivo; outline: as §1
# Rattus norvegicus [29] = experiment: Hyperalgesia in male SD rat administered 1 hr before carrageenan injection, analgesia tested at 4 hrs; format: functional; settings: Sprague-Dawley; outline: as §2
compound,measurement,setting,value
C[C@H]1O[C@@H](n2cc(-c3ccccc3)c3c(NCC(=O)NC4CC4)ncnc32)[C@H](O)[C@@H]1O,half-life,[1],312 min
same,Vdss,Canis familiaris,6.3 L/kg
same,Vdss,Rattus norvegicus [2],3.3 L/kg
same,ED50,Rattus norvegicus [3],1.6 mg/kg
same,half-life,[4],18 min
same,ED50,Rattus norvegicus [5],62 mg/kg
same,ED50,Rattus norvegicus [6],6.5 mg/kg
same,CL/F,[7],56.7 mL/min/kg
same,AUC at 24 h,[8],981 ng·h/mL
same,Inhibition,Rattus norvegicus [9],<50%
same,ED50,Rattus norvegicus [10],2.5 mg/kg
same,inhibition in vivo at 20 mg/kg,Rattus norvegicus [11],66%
same,half-life,[12],198 min
same,ED50,Rattus norvegicus [13],> 300 mg/kg
same,Cmax,[14],660 ng/mL
same,ED50,Rattus norvegicus [15],> 300 mg/kg
same,half-life,[16],120 min
same,Inhibition,Rattus norvegicus [17],<50%
same,ED50,Callitrichinae,0.9 mg/kg
same,Activity,Rattus norvegicus [18],Non-toxic
same,ED50,Rattus norvegicus [19],2.6 mg/kg
same,CL/F,[20],35 mL/min/kg
same,AUC at 24 h,[21],1490 ng·h/mL
same,bioavailability,[22],128%
same,IC50,Adenosine kinase,3 nM
same,Tmax,[23],18 min
same,Tmax,[24],18 min
same,ED50,Rattus norvegicus [25],102 mg/kg
same,solubility,[26],32 µg/mL
same,ED50,Rattus norvegicus [27],4.1 mg/kg
same,Cmax,[28],518 ng/mL
same,ED50,Rattus norvegicus [29],3.8 mg/kg
